A selection: hits, their analogues and other compounds. The true share with any hit is near 5.4%.
Cav32 inh = Cav3.2 calcium influx blockers – cell-based, Fluo-4 calcium fluorescence, FDSS, MLSMR library, primary screen. B-score at 10 µM. AID 449739, 2010. 100,000 tested, 4% active. Voltage-dependent T-type calcium channel subunit alpha-1H (Homo sapiens), O95180. Cav3.2-expressing cells; active compounds read low;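 active = single-dose well whose peak fluorescence ratio is a statistical outlier from its plate by either plate-standardised score or position-corrected B-score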
Rev-RRE block = HIV-1 Rev-RRE binding inhibitors, primary screen, biochemical, FRET, protein-RNA interaction; 97,000 tested, 0.79% active; inhibition, % at 8 µM; P05866; Rev peptide-RRE RNA binding;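 active = inhibition above the screen-wide mean plus 3 SD, cut at about 35% in these data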;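 also: 0% = median DMSO wells and 100% = median Neomycin B control wells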
Target sequence (P05866 whole entry, looked up): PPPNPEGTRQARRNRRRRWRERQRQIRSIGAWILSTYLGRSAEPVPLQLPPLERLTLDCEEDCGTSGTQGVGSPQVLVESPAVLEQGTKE
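Material: labelled RRE RNA duplex and labelled Rev peptide / Buffer or medium: HEPES pH 7.5 salt buffer with EDTA / Compound dosing: single point, 8 µM final nominal compound concentration / Benchmarks: DMSO low control, neomycin B high control / Timing: 5 min preincubation and 15 min binding, 25 °C / Technique: FRET fluorescence readout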
EphB4 ephrin blk = EphB4-ephrin-B2 interaction antagonists, primary screen, biochemical, TNYL-RAW peptide probe, fluorescence polarization. Ephrin type-B receptor 4 (Homo sapiens), P54760. EphB4 LBD / TNYL-RAW-Alexa532 peptide. inhibition, % at 7 µM. 97,000 tested, 0.15% active. AID 720, 2007;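 active = inhibition above the screen-wide mean inhibition plus 3 SD, cut at about 15% in these data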;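 also: 0% = DMSO wells and 100% = excess unlabeled TNYL-RAW peptide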
hDAT+cocaine = changed hDAT dopamine uptake under cocaine IC80, either direction, primary screen, cocaine antagonist project, cell-based, LLC-PK1 hDAT, [14C]-dopamine uptake, MLSMR. Sodium-dependent dopamine transporter (Homo sapiens), Q01959. LLC-PK1 hDAT cells, [14C]-dopamine uptake with cocaine IC80; actives deviate in either direction. B-score at 10 µM. 110,000 tested, 1.3% active. AID 449768, 2010;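 active = Z score or B-score, a plate-position-corrected score, falls beyond the plate's 99.7% confidence bounds, in either direction; inactive = both scores lie inside the 99.7% bounds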;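 also: scored against the spread of the other compound wells on the same plate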
Active calls of the source: *; / = not tested or not shown; [ ] = remark or other dose.

SMILES	Cav32 inh	Rev-RRE block	EphB4 ephrin blk	hDAT+cocaine
Cc1cc(NC(=O)c2c(-c3ccccc3Cl)noc2C)no1	-0.585	2.0	2.0	-0.256
C#CCn1c(S(=O)(=O)Cc2ccc(F)cc2)nc(-c2ccccc2)c1-c1ccccc1	-3.8*	11.6	-1.2	0.789
O=C(Nc1cccc2cccnc12)c1cccc2ccccc12	-0.434	6.2	5.7	-0.708
Cc1ccc(O)c(C2=NOC(O)(C(F)(F)F)C2)c1 (stereo unspecified)	-1.07	-0.7	1.8	-0.215
Cc1ccccc1-c1nc(CS(=O)(=O)CC(=O)NCc2ccccc2)c(C)o1	-4.22*	13.2	2.1	-0.2
O=C(CSc1nnc(Cc2cccs2)n1-c1ccccc1)NCc1ccc2c(c1)OCO2	-4.65*	7.6	4.5	0.875
Cc1csc(NC(=O)c2cccc(Cn3nc(C)c(Br)c3C)c2)n1	-3.7*	2.5	0.7	1.89
CC(=O)OC(c1nc2ccccc2c(=O)n1C1CC2(OC1=O)c1ccccc1N1C(=O)C(C)(C)N(O)C12)C(C)C (stereo unspecified)	-0.439	/	/	0.472
COc1ccccc1N1CCN(Cc2nc(N)nc(Nc3ccc(C)c(Cl)c3)n2)CC1	-5.69*	7.9	-2.8	1.12
Cc1ccc(-c2nnc(CSc3nnc(COc4ccccc4)n3-c3ccc(C)cc3)o2)cc1	-5.48*	-4.3	-3.2	0.832
N#C/C(=C(/O)COC(=O)CCCNC(=O)c1ccc(Cl)cc1)c1nc2ccccc2[nH]1	-0.86	17.0	-6.3	-0.685
C=CCn1cnc2scc(-c3ccc(C)cc3)c2c1=O	-0.526	2.0	-5.3	1.93
CCC(Sc1nc(N)cc(N)n1)C(=O)O (stereo unspecified)	0.903	3.1	-3.3	-0.00545
CNC(CC(C)C)C(=O)NC1C(=O)NC(CC(N)=O)C(=O)NC2C(=O)NC3C(=O)NC(C(=O)NC(C(=O)O)c4cc(O)cc(O)c4-c4cc3ccc4O)C(O)c3ccc(c(Cl)c3)Oc3cc2cc(c3OC2OC(CO)C(O)C(O)C2OC2CC(C)(N)C(O)C(C)O2)Oc2ccc(cc2Cl)C1O (stereo unspecified)	/	/	/	1.56
CC(C)c1nc(CN(C)C(=O)N[C@H](C(=O)N[C@@H](Cc2ccccc2)C[C@H](O)[C@H](Cc2ccccc2)NC(=O)OCc2cncs2)C(C)C)cs1	-5.63*	/	/	0.852
Cc1ccc(S(=O)(=O)NCC(=O)N(CC(=O)NCc2ccco2)Cc2ccc3c(c2)OCO3)cc1	-5.15*	3.6	-12.8	0.125
CCCC(=O)c1c[nH]c(C(=O)NCCc2ccccn2)c1	0.0168	-3.4	-10.0	0.0753
Cc1nn(-c2ccccc2)c(Cl)c1C(=O)Nc1nnc(C2CCCCC2)s1	-4.39*	-3.5	-8.9	0.949
COc1ccc(C(OC(=O)c2ccco2)C(=O)NCC2CCCO2)cc1 (stereo unspecified)	-0.222	0.1	3.9	-7.27*
COc1ccc(Br)cc1CNC(=O)CCN1C(=O)COc2ccccc21	0.145	/	/	0.559
Cc1[nH]n2c(=O)cc(-c3ccc([N+](=O)[O-])cc3)nc2c1-c1ccccc1	-4.36*	0.6	-3.7	1.35
Cc1ccccc1CSc1n[nH]c(NS(=O)(=O)c2ccccc2)n1	-0.488	11.0	-3.9	-0.713
CCC(C)OC(=O)C1=C(C)OC23OC(N)=C(C#N)C12C(=O)c1ccccc13 (stereo unspecified)	-2.7*	7.2	3.8	0.0197
O=S(=O)(Nc1nc2ccccc2s1)c1ccc(Cl)s1	-5.08*	8.2	1.2	-3.6*
CCCCN(CCCC)S(=O)(=O)c1ccc(C(=O)Nc2nnc(CSC)o2)cc1	-3.13*	14.9	0.3	-1.5
SMILES	Cav32 inh	Rev-RRE block	EphB4 ephrin blk	hDAT+cocaine
CCn1cc(C(=O)NCc2cccs2)c(=O)c2ccc(C)nc21	-2.82	2.1	-3.0	2.89*
CCOc1ccc(S(=O)(=O)N/N=C2/CC(c3ccccc3)Oc3ccccc32)cc1 (stereo unspecified)	-7.13*	7.2	4.3	0.364
Cc1ccc(C)c(CN2CCCN(C(=O)Cn3ncc4c3-c3ccccc3OC4)C2)c1	-6.04*	6.1	7.6	-0.0646
Cc1ccccc1-c1nc(CS(=O)(=O)CC(=O)N(C)C2CCCCC2)c(C)o1	-7.3*	4.1	2.0	0.637
O=C(CC1C(=O)N(c2ccccc2)C(=O)N1C1CCCCC1)Nc1ccccc1 (stereo unspecified)	0.21	8.8	5.6	-0.106
Cc1cc(C(C)(C)C)oc1C(=O)N(CC(=O)NC1CCCC1)c1c(C)cccc1C	-1.59*	4.6	0.4	-0.061
COc1cccc(-c2nc(CS(=O)(=O)CC(=O)NCCCOC(C)C)c(C)o2)c1	-0.546	6.6	3.3	0.423
C=CCO/N=C(/C)c1c(O)c(CC)c(-c2ccccc2)n(-c2ccccc2)c1=O	-7.32*	6.5	1.0	2.9*
C[C@H]1CCC[C@@]2(O[C@H](CCO)C[C@@H](O)[C@@H]2O)O1	-0.0106	/	/	-0.617
COc1ccccc1N1CCN(C2CCN(S(=O)(=O)c3ccc4ccccc4c3)CC2)CC1	-1.81	10.6	6.5	2.13
CS(=O)(=O)N(CCc1ccccc1)CC(=O)Nc1ccc(OCc2ccccc2)cc1	-4.2*	6.5	-6.2	-0.745
Cc1cccc(N2CCN(C(=O)CCn3c(=S)[nH]c4cc5c(cc4c3=O)OCO5)CC2C)c1 (stereo unspecified)	-4*	-3.5	1.1	1.22
Cc1ccc(OCc2nc(C#N)c(NCc3ccc4c(c3)OCO4)o2)cc1	-6.55*	15.6	1.5	-0.29
CC1=NN2C(=N)/C(=C\c3ccc(SCc4ccccc4)o3)C(=O)N=C2S1	-1.4	21.3	0.6	-0.161
O=C(c1ccc(NS(=O)(=O)c2cccs2)cc1)N1CCCCC1	0.197	7.9	3.5	-0.189
Cc1ccc(SCCNC(=O)c2ccc(C)c(S(=O)(=O)Nc3cccc(C)c3)c2)cc1	-4.56*	9.4	-4.9	0.218
CCN(CC)C(NC(=O)Cc1ccccc1)C(Cl)(Cl)Cl (stereo unspecified)	-0.0299	3.6	-1.9	0.15
Cc1ccc(CSCCNC(=O)/C=C/c2ccc(Cl)cc2)cc1	-2.96	9.9	2.0	-0.0116
CCCCN1C(=O)C(O)=C(C(C)=O)C1c1ccccc1 (stereo unspecified)	0.878	-0.7	5.2	-0.51
COc1ccc([C@@H]2[C@H]3C(=O)N(c4cccc(C(F)(F)F)c4)C(=O)[C@H]3ON2C)cc1	0.251	14.6	-0.5	0.993
CCSc1ccccc1C(=O)N1CCN(c2ccccc2F)CC1	-1.56	7.1	2.7	0.0771
Cc1cccc(C)c1NC(=O)C(=O)NCCOc1ccc(Cl)cc1	-3.61*	6.1	2.3	-1.07
Cc1c(C(=O)NCCc2ccc3c(c2)OCCO3)oc2ccccc12	-6.98*	8.7	1.7	0.587
NC1=NC[C@@H](Cc2ccc(O)cc2)N1CCCCC1CCCCC1	-1.53	/	/	0.296
COC(=O)C1CCN(C(=O)c2ccccc2Oc2ccccc2)CC1	-0.0428	-1.2	-5.3	-0.467
Cc1c(/C=N/NC(=O)c2cc(=O)[nH]c(=O)[nH]2)c2ccccn2c1C(=O)c1ccccc1	-0.719	-3.3	1.1	-0.284
Cc1c(Cl)cccc1-n1c(SCC(=O)N(C)Cc2ccccc2)nnc1-c1ccncc1	-0.791	5.5	-0.5	3.8*
CCOc1ccc(NC(=O)CSCc2cnn(-c3ccccc3)c2-n2cccc2)cc1	-10.2*	11.7	-4.4	0.93

Assay outcomes from PubChem.
